Data reported in ChEMBL document CHEMBL1152744, “Select pyrimidinones inhibit the propagation of the malarial parasite, Plasmodium falciparum” (Bioorg Med Chem, 2009).

Key:
Plasmodium falciparum [1] = assay: Antimalarial activity against chloroquine-resistant Plasmodium falciparum Dd2 infected human erythrocytes after 72 hrs by [3H]hypoxanthine uptake; assay type: functional, organism-based
In short: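 Asexual blood-stage P. falciparum Dd2 (chloroquine-resistant) in human erythrocytes, exposed to compound for 72 h, with [3H]hypoxanthine added for the last 24 h. Dose-response series were run, and IC50 was calculated by linear regression on the linear portions of plotted uptake values. Chloroquine was included as an internal control.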

[2] = biological target: Heat shock protein SSA1 (Saccharomyces cerevisiae S288c) (UniProt P10591); assay: Inhibition of Saccharomyces cerevisiae Ssa1 ATPase activity assessed as residual enzyme activity at 300 uM relative to control
Sequence of Heat shock protein SSA1 (Saccharomyces cerevisiae S288c) (P10591 whole entry): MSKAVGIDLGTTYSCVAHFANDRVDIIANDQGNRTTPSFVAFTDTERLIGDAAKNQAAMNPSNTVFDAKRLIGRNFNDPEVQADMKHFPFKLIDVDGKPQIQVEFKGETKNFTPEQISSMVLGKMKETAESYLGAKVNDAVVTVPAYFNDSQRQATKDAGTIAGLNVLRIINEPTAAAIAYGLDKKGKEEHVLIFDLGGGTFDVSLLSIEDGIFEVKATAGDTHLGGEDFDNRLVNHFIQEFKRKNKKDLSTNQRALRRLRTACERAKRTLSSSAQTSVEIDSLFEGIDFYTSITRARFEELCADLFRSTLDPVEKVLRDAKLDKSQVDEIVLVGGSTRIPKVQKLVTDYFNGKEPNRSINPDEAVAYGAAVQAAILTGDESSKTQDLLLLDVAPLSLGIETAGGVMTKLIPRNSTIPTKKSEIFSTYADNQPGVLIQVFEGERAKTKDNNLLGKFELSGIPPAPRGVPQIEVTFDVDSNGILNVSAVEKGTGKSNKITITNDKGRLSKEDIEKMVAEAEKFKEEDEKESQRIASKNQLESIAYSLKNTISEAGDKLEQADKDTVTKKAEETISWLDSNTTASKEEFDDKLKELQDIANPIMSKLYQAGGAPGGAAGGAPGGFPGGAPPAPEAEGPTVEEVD
In short: (§1)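 Steady-state ATPase assay with P. falciparum Hsp70, yeast Ssa1 or human Hsp70. Compound at 300 μM final; activity standardized to an equal volume of DMSO, set to 1. Values are means of 6 independent experiments, ±SD where shown.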

Plasmodium falciparum [3] = assay: Antimalarial activity against chloroquine-resistant Plasmodium falciparum Dd2 infected human erythrocytes at 5 uM after 72 hrs as inhibition of [3H]hypoxanthine uptake; assay type: functional
In short: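 Single-point screen of Dd2 asexual blood stages in human red cells at final concentrations of 1 μM and 5 μM, with 72 h drug exposure and [3H]hypoxanthine pulse over the final 24 h. Read-out was percent inhibition of label uptake. Compounds giving >50% inhibition at 5 μM were re-screened.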

[4] = biological target: Heat shock 70 kDa protein 1A (Homo sapiens) (UniProt P0DMV8); assay: Effect on human HSPA1A ATPase activity assessed as fold change in Kcat at 100 uM in presence of J-domain containing Hdj1 co-chaperone relative to control
Sequence of Heat shock 70 kDa protein 1A (Homo sapiens) (P0DMV8 2-641 limits assumed): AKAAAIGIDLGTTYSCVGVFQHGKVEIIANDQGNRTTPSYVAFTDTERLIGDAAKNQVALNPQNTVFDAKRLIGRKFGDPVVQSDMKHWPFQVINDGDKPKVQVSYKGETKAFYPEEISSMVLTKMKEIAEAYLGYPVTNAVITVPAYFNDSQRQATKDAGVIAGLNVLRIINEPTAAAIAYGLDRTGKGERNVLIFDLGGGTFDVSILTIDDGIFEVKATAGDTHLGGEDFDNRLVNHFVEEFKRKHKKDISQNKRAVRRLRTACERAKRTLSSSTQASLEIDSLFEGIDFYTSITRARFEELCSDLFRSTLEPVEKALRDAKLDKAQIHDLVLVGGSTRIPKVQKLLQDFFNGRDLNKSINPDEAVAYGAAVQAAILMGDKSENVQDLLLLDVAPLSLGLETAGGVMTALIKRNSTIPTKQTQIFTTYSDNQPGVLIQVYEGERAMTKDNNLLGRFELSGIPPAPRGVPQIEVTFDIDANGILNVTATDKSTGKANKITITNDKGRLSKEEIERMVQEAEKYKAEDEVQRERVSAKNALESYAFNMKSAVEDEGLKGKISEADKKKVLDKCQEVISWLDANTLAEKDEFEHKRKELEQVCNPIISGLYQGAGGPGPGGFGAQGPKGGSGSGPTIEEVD

[5] = biological target: Heat shock protein SSA1 (Saccharomyces cerevisiae S288c) (UniProt P10591); assay: Effect on Saccharomyces cerevisiae Ssa1 ATPase activity assessed as fold change in Kcat at 100 uM in presence of J-domain containing yeast Ydj1 co-chaperone relative to control
In short: (§2)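 Single-turnover ATPase assay measuring kCAT of recombinant P. falciparum Hsp70 (E. coli Rosetta 2, Ni-chelate then Q-Sepharose purified), yeast Ssa1, or human HSPA1A (E. coli-expressed, untagged or His6). Optional J-domain partners: Hlj1 1.1 μM; Ydj1 0.045 μM with Ssa1, 0.9 μM with Pf or human Hsp70. Compound at 100 μM final; activity expressed as a fraction of the DMSO-only reaction under the same conditions, set to 1.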

[6] = biological target: Heat shock 70 kDa protein 1A (Homo sapiens) (UniProt P0DMV8); assay: Effect on human HSPA1A ATPase activity assessed as fold change in Kcat at 100 uM presence of J-domain containing yeast Ydj1 co-chaperone relative to control; in short: as §2
[7] = biological target: Heat shock 70 kDa protein 1A (Homo sapiens) (UniProt P0DMV8); assay: Inhibition of human HSPA1A ATPase activity assessed as residual enzyme activity at 300 uM relative to control; in short: as §1
[8] = biological target: Heat shock protein SSA1 (Saccharomyces cerevisiae S288c) (UniProt P10591); assay: Effect on Saccharomyces cerevisiae Ssa1 ATPase activity assessed as fold change in Kcat at 100 uM in presence of J-domain containing yeast HlJ1 co-chaperone relative to control; in short: as §2
Plasmodium falciparum [9] = assay: Effect on Plasmodium falciparum Hsp70 ATPase activity assessed as fold change in Kcat at 100 uM relative to control; in short: as §2
[10] = biological target: Heat shock 70 kDa protein 1A (Homo sapiens) (UniProt P0DMV8); assay: Effect on human HSPA1A ATPase activity assessed as fold change in Kcat at 100 uM relative to control; in short: as §2
[11] = Cytotoxicity against human WI38 cells; assay type: cell-based, WI-38
In short: (§3)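 GI50 measured in HepG2 hepatocellular carcinoma and WI-38 embryonic diploid lung cells, calculated relative to a DMSO (negative) control.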

[12] = biological target: Heat shock protein SSA1 (Saccharomyces cerevisiae) (UniProt P10591); assay: Effect on yeast Hsp70 Ssa1 ATPase activity assessed as fold change in Kcat at 100 uM relative to control
[13] = biological target: Heat shock protein SSA1 (Saccharomyces cerevisiae S288c) (UniProt P10591); assay: Effect on Saccharomyces cerevisiae Ssa1 ATPase activity assessed as fold change at 100 uM in Kcat relative to control; in short: as §2
Plasmodium falciparum [14] = assay: Effect on Plasmodium falciparum Hsp70 ATPase activity assessed as fold change in Kcat at 100 uM in presence of J-domain containing yeast HlJ1 co-chaperone relative to control; in short: as §2
[15] = biological target: Heat shock 70 kDa protein (Plasmodium falciparum) (UniProt P11144); assay: Inhibition of Plasmodium falciparum Hsp70 ATPase activity assessed as residual enzyme activity at 300 uM relative to control; in short: as §1
Sequence of Heat shock 70 kDa protein (Plasmodium falciparum) (P11144 whole entry): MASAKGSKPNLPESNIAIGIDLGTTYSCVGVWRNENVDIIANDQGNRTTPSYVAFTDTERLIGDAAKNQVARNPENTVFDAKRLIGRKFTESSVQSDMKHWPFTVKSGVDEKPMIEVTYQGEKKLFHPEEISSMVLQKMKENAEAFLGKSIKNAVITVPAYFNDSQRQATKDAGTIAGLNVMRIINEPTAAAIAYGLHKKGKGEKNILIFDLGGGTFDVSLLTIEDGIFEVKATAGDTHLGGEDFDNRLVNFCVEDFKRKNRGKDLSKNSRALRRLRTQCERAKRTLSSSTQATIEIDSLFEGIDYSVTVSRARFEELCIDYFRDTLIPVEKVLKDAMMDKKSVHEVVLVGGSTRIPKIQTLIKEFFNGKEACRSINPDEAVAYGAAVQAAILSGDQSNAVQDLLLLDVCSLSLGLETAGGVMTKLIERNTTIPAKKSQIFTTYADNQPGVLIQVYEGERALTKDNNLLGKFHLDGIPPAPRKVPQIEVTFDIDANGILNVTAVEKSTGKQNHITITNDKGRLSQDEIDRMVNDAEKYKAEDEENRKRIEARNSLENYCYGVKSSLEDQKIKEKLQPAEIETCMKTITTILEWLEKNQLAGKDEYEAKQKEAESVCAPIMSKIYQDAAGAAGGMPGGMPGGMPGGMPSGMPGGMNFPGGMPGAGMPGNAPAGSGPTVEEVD

[16] = Cytotoxicity against human HepG2 cells; assay type: cell-based; in short: as §3
[17] = biological target: Heat shock 70 kDa protein 1A (Homo sapiens) (UniProt P0DMV8); assay: Inhibition of human Hsp70 ATPase activity assessed as reduction of rate of ATP hydrolysis; parameters: scale not given: the % may be the effect or the level left

Compound | IC50 (Plasmodium falciparum [1]) [µM] | fold change (FC) [2] | inhibition at 5 µM (Plasmodium falciparum [3]) [%] | fold change (FC) [4] | fold change (FC) [5] | fold change (FC) [6] | fold change (FC) [7] | fold change (FC) [8] | fold change (FC) (Plasmodium falciparum [9]) | fold change (FC) [10] | GI50 [11] [µM] | fold change (FC) [12] | fold change (FC) [13] | fold change (FC) (Plasmodium falciparum [14]) | fold change (FC) [15] | GI50 [16] [µM] | Activity [17] [%]
CCCCNC(=O)C(c1ccc(-c2ccccc2)cc1)N(CCN1CCOCC1)C(=O)CCCCCN1C(=O)NC(c2ccc([N+](=O)[O-])cc2)C(C(=O)OCc2ccccc2)=C1C (configuration not stated) | 0.2 | 1 | > 50 | 4.7 | -2.6 | 1 | 0.74 | -1.1 | 2.3 | 1 | > 10 | -1.6 | -1.6 | -1.3 | 0.73 | > 10 | 
COC(=O)C1=C(Cc2ccccc2)NC(=O)NC1c1ccc2ccccc2c1 (configuration not stated) | 0.3 | 1.2 | > 50 | 2.5 | -1.3 | -1.2 | 0.7 | -1.2 | 1.4 | 1.3 | > 10 | 2 | 2 | -1.2 | 1 | > 10 | 30
CCCCN1C(=O)NC(c2ccc(OC)cc2)C(C(=O)OCc2ccccc2)=C1C (configuration not stated) | 0.2 | 0.95 | > 50 | 4.5 | -1.1 | 1.1 | 0.8 | 1 | 7.2 | 4.5 | > 10 |  | 2.3 | -1.1 | 0.92 | > 10 | 
CCOC(=O)C1=C(C)N(Cc2ccccc2)C(=O)NC1c1ccccc1OS(=O)(=O)c1ccccc1[N+](=O)[O-] (configuration not stated) | 0.1 | 1.1 | > 50 | 3.5 | -1.3 | -1.2 | 0.74 | 1 | 6.5 | 3.6 | > 10 | 2.1 | 2.1 | 1.4 | 0.99 | > 10 | 30
CCOC(=O)C1=C(C)N(CCCC(=O)NCCn2c(-c3ccccc3)cc(C(=O)OC)c2C)C(=O)NC1c1ccc([N+](=O)[O-])cc1 (configuration not stated) | 0.03 | 0.89 | > 50 | 4.3 | -1.6 | -1.2 | 0.8 | -1.6 | 3.7 | 2 | > 10 | -1.3 | -1.3 | 1.5 | 1.02 | > 10 | 
CCCCCCN(C(=O)CCCCCN1C(=O)NC(c2ccc(-c3ccccc3)cc2)C(C(=O)OCc2ccccc2)=C1C)C(C(=O)NCCCC)C1CCCCC1 (configuration not stated) | 1.1 | 0.97 | > 50 | 2.8 | -1.3 | 1.1 | 0.95 | 1.2 | 2.9 | 2.3 | > 10 | -1.7 | -1.7 | -1.5 | 0.74 | > 10 | 
CCOC(=O)C1=C(C)N(CCCCCC(=O)O)C(=O)NC1c1cccc([N+](=O)[O-])c1 (configuration not stated) | 1.6 | 0.93 | > 50 | 1.1 | 1.1 | -1.3 | 0.85 | 1 | 1.8 | 1.4 | > 10 | 1.3 | 1.3 | -1.1 | 1.01 | > 10 | 
COC(=O)c1cc(-c2ccccc2)n(CCNC(=O)CCCCCN2C(=O)NC(c3ccc(-c4ccccc4)cc3)C(C(=O)OCc3ccccc3)=C2C)c1C (configuration not stated) | 0.05 | 1.2 | > 50 | 5.3 | -1.7 | 1.5 | 0.72 | -6.5 | 2.7 | 3.5 | > 10 |  | 13.3 | -1.1 | 1.01 | > 10 | 30
CC(=O)O[C@H]1C(=O)[C@@]2(C)[C@H]([C@H](OC(=O)c3ccccc3)[C@]3(O)C[C@H](OC(=O)[C@H](O)[C@@H](NC(=O)c4ccccc4)c4ccccc4)C(C)=C1C3(C)C)[C@]1(OC(C)=O)CO[C@@H]1C[C@@H]2O [PACLITAXEL] |  |  |  |  |  |  |  |  |  |  | 0.0137 |  |  |  |  | 0.001 | 
CC1=C(C(=O)OCc2ccccc2)C(c2ccc([N+](=O)[O-])cc2)NC(=O)N1CCCC(=O)N(CCN1CCOCC1)C(C(=O)NC(C)(C)C)c1ccc(-c2ccccc2)cc1 (configuration not stated) | 0.8 | 0.75 | > 50 | 2.9 | -1.5 | -1.1 | 0.82 | 1 | 2.2 | 2 | > 10 | 1.2 | 1.2 | 1.4 | 0.72 | > 10 | 
